Screens: PubChem BioAssay, The Scripps Research Institute Molecular Screening Center
The list is not random: actives were taken first. Their share in the collection is about 2%.
STAT3 act = increases IL-6 driven STAT3 reporter signal; 0.91% of 190,000 active; activation (% of control), % at 5.6 µM; U3A cells, IL-6 STAT3-luciferase reporter, luminescence; 100% = signal with IL-6 EC80 alone;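 active means activation above the screen-wide mean of compound activation plus 3 SD, cut at about 130% in these data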;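 further: 0% = background luminescence of wells with medium and substrate only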
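Material: human STAT1-deficient U3A cells with stable STAT3-luciferase reporter / Probe or stimulus: IL-6 stimulus at 33 ng/mL final / Schedule: 1 h compound pre-exposure, 6 h IL-6 stimulation, 37 °C / Technique: luminescence / Read-out basis: percent of IL-6-only median luminescence / Control set: IL-6-only high control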
HSP90 refold inh = blocks HSP90-mediated luciferase refolding in reticulocyte lysate; 0.91% of 290,000 active; Rabbit reticulocyte lysate, luciferase refolding luminescence, 3 h; AID 1789; inhibition, % at 5.6 µM;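 active means inhibition above the screen-wide mean plus 3 SD, computed separately per campaign, cut at about 16% in these data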;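 further: 0% = DMSO wells and 100% = 60 µM geldanamycin wells; inhibitors lower the luminescence because luciferase stays unfolded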
STAT3 inh = inhibitors of IL-6 induced STAT3 signaling. U3A cells, IL-6 STAT3-luciferase reporter, luminescence; host cell line lacks STAT1. inhibition, % at 5.5 µM. 0.89% of 190,000 active. AID 862;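 active means inhibition above the mean inhibition across all screened compounds plus 3 SD, cut at about 44% in these data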;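 further: 0% = DMSO only wells and 100% = 100 µM nifuroxazide control wells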
STAT1 inh = reduces IFN-gamma driven STAT1 reporter signal | 0.35% of 200,000 active | inhibition, % at 5.5 µM | AID 920 | NIH 3T3 STAT1-luciferase reporter, luminescence;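 active means inhibition above a set limit, the mean inhibition across all tested compounds plus 3 SD, cut at about 34% in these data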;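 further: 0% = IFN-gamma with DMSO and 100% = IFN-gamma with 300 µM nifuroxazide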
HSP90 confirm = confirmation of HSP90 inhibitors | shares compounds with HSP90 refold inh | AID 1846 | inhibition, % at 5.9 µM | rabbit reticulocyte lysate, luciferase refolding luminescence, 3 h | 64% of 2,300 active; in the data active means inhibition above about 18%;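 further: 0% = vehicle wells and 100% = reference inhibitor wells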
FLuc counter = blocks native firefly luciferase in HSP90 counter-screen. 48% of 2,300 active. shares compounds with HSP90 refold inh. inhibition, % at 5.9 µM. purified native firefly luciferase, luminescence;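 active means inhibition above the mean inhibition of all tested sample wells plus 3 SD, cut at about 10% in these data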;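 further: 0% = DMSO with luciferase and 100% = wells lacking luciferase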
Target sequence (P08659 whole entry, looked up): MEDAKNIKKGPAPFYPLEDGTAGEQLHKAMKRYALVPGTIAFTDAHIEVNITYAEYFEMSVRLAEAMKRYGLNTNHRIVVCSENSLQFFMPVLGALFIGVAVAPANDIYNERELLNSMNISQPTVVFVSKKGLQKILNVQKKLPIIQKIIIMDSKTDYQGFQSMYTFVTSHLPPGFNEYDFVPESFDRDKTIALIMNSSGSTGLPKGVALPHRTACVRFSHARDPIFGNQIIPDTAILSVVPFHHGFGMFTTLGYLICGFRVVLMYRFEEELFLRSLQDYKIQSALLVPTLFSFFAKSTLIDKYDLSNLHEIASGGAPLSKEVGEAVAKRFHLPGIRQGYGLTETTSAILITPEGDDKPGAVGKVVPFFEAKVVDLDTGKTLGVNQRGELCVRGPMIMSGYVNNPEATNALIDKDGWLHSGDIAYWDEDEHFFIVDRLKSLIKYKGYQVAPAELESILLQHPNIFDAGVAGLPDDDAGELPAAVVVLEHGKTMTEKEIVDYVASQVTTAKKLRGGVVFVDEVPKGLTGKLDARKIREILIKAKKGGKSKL
Starred values were filed as active, the others as inactive; / = no result shown.

SMILES	STAT3 act	HSP90 refold inh	STAT3 inh	STAT1 inh	HSP90 confirm	FLuc counter
CCN(CC)c1nc(Nc2ccc([N+](=O)[O-])cc2)nc(N(CC)CC)n1	/	0	/	/	/	/
COc1ccc(C(C[N+](=O)[O-])c2c(C)[nH]n(-c3ccccc3)c2=O)cc1 (configuration not stated)	/	26*	/	/	50*	-9
Cc1ccc(OCc2ccc(C(=O)O)o2)c([N+](=O)[O-])c1	101	20*	2	6	44*	-4
COc1cccc(-c2nnc3n2N=C(c2cc(OC)ccc2OC)CS3)c1	105	-1	-1	-4	/	/
Cc1cccc(CCNS(=O)(=O)c2ccc3c(c2)NC(=O)CS3)c1	/	-1	/	/	/	/
O=C1/C(=C/N(C(=O)c2ccco2)c2ccc(Br)cc2)Sc2ccccc21	96	17*	2	-30	57*	61*
O=C1CCC(=O)N1c1ccc(-c2nc3ccccc3s2)cc1	26	46*	86*	68*	74*	66*
O=C(NC(=S)Nc1cccc2c(O)cccc12)c1ccccc1[N+](=O)[O-]	/	35*	/	/	9	4
CN1CCN(c2nc(-c3ccc(C(C)(C)C)cc3)nc3ccccc23)CC1	/	54*	/	/	52*	49*
COc1ccc(NC(=O)c2ccc3nccnc3c2)cc1	86	-2	20	-36	/	/
CN(C)c1ccc(/C=N/Nc2nc3ccccc3o2)cc1	/	45*	/	/	63*	62*
COC(=O)c1sc(NC(=O)c2ccco2)nc1C	97	-3	10	-7	/	/
O=C(Nc1cccc(F)c1)/C(=C\c1ccco1)NC(=O)c1ccco1	/	-3	/	/	/	/
S=C1Cc2ccccc2C(c2ccc(Cl)cc2)N1 (configuration not stated)	/	3	/	/	/	/
N#Cc1ccccc1Sc1ccccc1N	92	2	13	-4	/	/
CC(C)c1ccc(/C=N/NC(=O)c2ccccn2)cc1	/	28*	/	/	69*	63*
Cc1cc(OC(=O)c2ccccc2Br)c([N+](=O)[O-])c(=O)[nH]1	/	-1	/	/	/	/
CCCCOC(=O)Nc1nnc(CC)s1	112	29*	-13	-26	1	-20
CCOC(=O)N1CCN(C(=O)CN(c2ccc(Oc3ccccc3)cc2)S(C)(=O)=O)CC1	96	-2	12	4	/	/
Cc1ccc(C(=O)NNC(=O)CCC(=O)NCc2ccccc2)cc1Br	/	-2	/	/	/	/
CN(C)c1ccc(CNCCC(Cc2ccccc2)c2ccco2)cc1 (configuration not stated)	/	19*	/	/	5	-2
O=C(O)c1ccc(-c2nnc(-c3ccc([N+](=O)[O-])cc3)o2)cc1	/	4	/	/	/	/
Cc1ccc(/C=C/c2nnc(-c3ccc(C)cc3)o2)cc1	98	32*	7	-2	0	-19
Cc1nc(NC(=O)/C=C/c2ccccc2)sc1C(=O)Nc1ccccc1Cl	103	27*	8	-7	54*	-19
COc1cc(OC)cc(C2C(C#N)=C(N)Oc3n[nH]c(-c4cccnc4)c32)c1 (configuration not stated)	100	18*	3	4	-3	-2
SMILES	STAT3 act	HSP90 refold inh	STAT3 inh	STAT1 inh	HSP90 confirm	FLuc counter
CC(=O)CC(=O)Nc1nc(C)cc(C)n1	102	27*	5	-2	-1	-3
COc1ccc2oc(=O)c(-c3nc4ccccc4o3)cc2c1	100	2	0	-11	/	/
COc1ccc(C(=O)Nc2ccc3[nH]ncc3c2)cc1OC	/	-1	/	/	/	/
Cc1ccc(C(=O)NC2CCCCCCC2)c(Cl)c1	/	42*	/	/	63*	53*
CCOc1ccc2c(c1)c(N=Nc1cccc(C(=O)O)c1)c(O)n2C	113	27*	-19	-14	30*	6
CC(=O)c1cc2c(cc1NS(=O)(=O)c1ccccc1Br)OCO2	/	-4	/	/	/	/
CCN1CCN(CCOc2ccc(Cl)cc2)CC1	97	2	10	-16	/	/
COc1ccc(/C=N/Nc2nc(C(=O)O)cs2)cc1	/	66*	/	/	90*	74*
Cc1nnsc1NC(=O)OCc1ccc(Cl)cc1Cl	86	1	27	3	/	/
Cc1[nH]c(-c2ccco2)nc1C(=O)O	100	18*	3	3	0	-3
CC(=O)N(C)c1ccc(NC(=S)Nc2ccccc2)cc1	106	0	3	5	/	/
Cc1ccc(F)cc1CNC(=O)c1cc(COc2ccc3ncccc3c2)on1	74	0	38	17	/	/
CCc1ccc(C2CC(c3ccco3)=NN2S(C)(=O)=O)cc1 (configuration not stated)	90	18*	18	-42	22*	13*
O=C(NCCc1cccc(Cl)c1)c1ccc2c(c1)OCO2	/	20*	/	/	40*	29*
COc1cc(N=Nc2c(O)c3ccccc3[nH]c2=O)c(OC)cc1N=Nc1ccccc1	/	11	/	/	2	-14
Clc1ccc(/C=C/c2nc3ccccc3[nH]2)c(Cl)c1	31	44*	87*	68*	77*	72*
O=C1CCN(c2ccc([N+](=O)[O-])cc2F)CC1	92	34*	16	-4	-5	-8
CCC1CCCCN1C(=O)CCCOc1ccccc1 (configuration not stated)	106	37*	-6	-24	39*	24*
Nc1c(C(=O)Nc2ccccc2)nnn1-c1ccc2c(c1)OCCO2	/	24*	/	/	45*	31*
COc1ccccc1OCC(=O)Nc1ccncc1	/	-2	/	/	/	/
Cc1cc(C(=O)Nc2ccc(Cl)cc2)n(-c2ccccc2)n1	/	-2	/	/	/	/
COc1ccc2sc(NC(=O)c3ccco3)nc2c1	34	56*	84*	38*	60*	48*
C=CCOc1c(CNc2cccc(C(=O)O)c2)cccc1OC	119	45*	-14	-49	53*	-18
CCOC(=O)C1CCCN(C(=O)c2ccc3nc(-c4ccccc4)c(-c4ccccc4)nc3c2)C1 (configuration not stated)	/	2	/	/	/	/
Cc1c(C)c2c(OCC(=O)N3CCC[C@H]3C(=O)O)cc3c(c2oc1=O)CCC(C)(C)O3	/	-2	/	/	/	/
CCOc1ccc(NC(=O)Nc2ccccc2C(N)=O)cc1	92	32*	15	-21	42*	38*
